According to ChEMBL document CHEMBL4665779, “Novel 2-Substituted 3-Hydroxy-1,6-dimethylpyridin-4(1H)-ones as Dual-Acting Biofilm Inhibitors of Pseudomonas aeruginosa” (J Med Chem, 2020):
Calls of active or inactive are those of the source. The rule behind the calls is not given here.

Legend:
[1] = Growth inhibition of Pseudomonas aeruginosa PAO1 at 1.25 to 20 uM measured after 10 hrs in ABTGC media; settings: dose 1.25-20 µM
Pseudomonas aeruginosa [2] = assay: Inhibition of biofilm formation in multidrug resistant Pseudomonas aeruginosa 1129 at 20 uM relative to control; format: functional
[3] = biological target: Elastase (Pseudomonas aeruginosa (strain ATCC 15692 / PAO1 / 1C / PRS 101 / LMG12228)) (UniProt P14756); assay: Inhibition of lasB fluorescence in Pseudomonas aeruginosa PAO1 transfected with GFP by measuring fluorescence intensity every 15 mins for 12 hrs by microtiter plate reader assay; settings: dose microM 1.25-20, time 12.0 hrs
How it was run: (§1)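 PAO1-gfp, PAO1-lasB-gfp, PAO1-rhlA-gfp or PAO1-pqsA-gfp reporters were grown overnight in LB, then diluted in ABTGC medium to OD600 0.02, with compound at 1.25–20 μM. Controls were 0.1% DMSO and a blank. OD600 and GFP fluorescence (ex 485/em 535 nm) were read every 15 min for at least 12 h at 37 °C; triplicate.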

[4] = system: Pseudomonas aeruginosa PA14; assay: Inhibition of quorum sensing system PQS in Pseudomonas aeruginosa PA14 assessed as reduction in pyocyanin production measured after 48 hrs; settings: dose microM 1.25-20, time 48.0 hrs
How it was run: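 PA14 culture standardized to OD600 0.05 was diluted 100-fold in LB and grown 48 h at 37 °C with shaking, with compound at 1.25–20 μM. Cleared supernatant was extracted with chloroform (4:1), then back-extracted into 0.2 M HCl. A520 was read and normalized to final OD600.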

Pseudomonas aeruginosa [5] = assay: Antibiofilm activity against Pseudomonas aeruginosa PAO1 assessed as inhibition of biofilm formation after 24 hrs by crystal violet staining based assay; format: functional, organism-based; settings: dose microM 1.25-20, time 24.0 hrs
How it was run: (§2)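 PAO1 (OD600 0.05) was cultured in ABTGC medium at 37 °C for 24 h with compound (1.25–20 μM for the dose series). Wells were PBS-washed three times, methanol-fixed for 30 min, air-dried, and stained with 0.1% crystal violet for 30 min. Stain was solubilized in 33% acetic acid and read at 570 nm. Compound stocks were […]. Run in triplicate.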

Pseudomonas aeruginosa [6] = assay: Antibacterial activity against Pseudomonas aeruginosa infected in human L02 assessed as increase in cell survival pretreated for 24 hrs followed by cell addition and measured 4 hrs post-infection by MTT assay; format: functional, organism-based; settings: dose microM 1.25-20, time 28.0 hrs
How it was run: (§3)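 P. aeruginosa cultures were grown with 0, 1.25, 2.5, 5, 10 or 20 μM compound for 24 h at 37 °C with shaking. Washed cells (in DMEM) were infected at MOI 100 for 4 h. Bacteria were then killed with 500 μg/mL gentamycin for 2 h, and cells were given 500 μg/mL MTT for 16 h. Formazan was dissolved in DMSO and read at 570 nm.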

[7] = system: Pseudomonas aeruginosa PAO1; assay: Induction of iron chelation in Pseudomonas aeruginosa PAO1 assessed as increase in iron deficiency by measuring change in total ferric ion concentration at 1.25 uM by inductively coupled plasma mass spectrometry (reference value: 1.91 +/- 0.8 uM)
How it was run: (§4)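 PAO1 (OD600 0.05) was diluted 1:100 into ABTGC medium and grown 24 h at 37 °C with shaking, with compound; DFP at 20 μM was the reference. Pellets were washed twice in HEPES and lysed with lysozyme in 50 mM HEPES plus sonication for 30 min. Lysates were digested with 1 M nitric acid, centrifuged, and analysed by ICP-MS. Mean ± SD, triplicate.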

Pseudomonas aeruginosa [8] = assay: Antibacterial activity against Pseudomonas aeruginosa infected in human L02 assessed as cell survival at 20 uM pretreated for 24 hrs followed by cell addition and measured 4 hrs post-infection by MTT assay (reference value: 40.7%); format: functional; settings: time 28 hrs
Pseudomonas aeruginosa [9] = assay: Antibiofilm activity against Pseudomonas aeruginosa PAO1 assessed as inhibition of biofilm formation at 20 uM after 24 hrs by crystal violet staining based assay relative to control; format: functional; how it was run: as §2
Pseudomonas aeruginosa [10] = assay: Inhibition of biofilm formation in multidrug resistant Pseudomonas aeruginosa 1129 at 2.5 uM relative to control; format: functional
[11] = Inhibition of GFP (unknown origin) at 1.25 to 20 uM by measuring fluorescence intensity every 15 mins for 12 hrs by microtiter plate reader assay; settings: dose microM 1.25-20, time 12.0 hrs; how it was run: as §1
Pseudomonas aeruginosa [12] = assay: Inhibition of biofilm formation in multidrug resistant Pseudomonas aeruginosa FB at 20 uM relative to control; format: functional
[13] = system: Pseudomonas aeruginosa PAO1; assay: Induction of iron chelation in Pseudomonas aeruginosa PAO1 assessed as increase in iron deficiency by measuring ferric ion concentration inductively coupled plasma mass spectrometry; settings: dose microM 1.25-20; how it was run: as §4
[14] = system: Pseudomonas aeruginosa PAO1; assay: Induction of iron chelation in Pseudomonas aeruginosa PAO1 assessed as increase in iron deficiency by measuring change in total ferric ion concentration at 2.5 uM by inductively coupled plasma mass spectrometry (reference value: 1.91 +/- 0.8 uM); how it was run: as §4
Pseudomonas aeruginosa [15] = assay: Inhibition of swimming motility of Pseudomonas aeruginosa PAO1 measured after 16 hrs; format: functional, organism-based; settings: dose microM 1.25-20, time 16.0 hrs
How it was run: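 Compound (0–20 μM) was included in LB plates with 0.3% agar, 0.5% casamino acids and 0.5% glucose. Plates were dried 1 h, then 1 μL PAO1 (OD600 1) was placed at the plate bottom. Incubation was 16 h at 37 °C; three independent experiments.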

Pseudomonas aeruginosa [16] = assay: Antibiofilm activity against Pseudomonas aeruginosa PAO1 assessed as reduction in biofilm mass after 24 hrs by microtiter plate assay; format: functional, organism-based; settings: dose microM 1.25-20, time 24.0 hrs; how it was run: as §2
[17] = system: Pseudomonas aeruginosa PAO1; assay: Induction of iron chelation in Pseudomonas aeruginosa PAO1 assessed as increase in iron deficiency by measuring change in total ferric ion concentration at 20 uM by inductively coupled plasma mass spectrometry (reference value: 1.91 +/- 0.8 uM)
Pseudomonas aeruginosa [18] = assay: Antibiofilm activity against Pseudomonas aeruginosa PAO1 assessed as inhibition of biofilm formation after 18 hrs by crystal violet staining based assay; format: functional, organism-based; settings: PAO1, 18 h
Pseudomonas aeruginosa [19] = assay: Inhibition of biofilm formation in multidrug resistant Pseudomonas aeruginosa 1121 at 5 uM relative to control; format: functional
Pseudomonas aeruginosa [20] = assay: Inhibition of biofilm formation in multidrug resistant Pseudomonas aeruginosa 1167 at 10 uM relative to control; format: functional
Pseudomonas aeruginosa [21] = assay: Antibacterial activity against Pseudomonas aeruginosa infected in African green monkey Vero cells assessed as increase in cell survival pretreated for 24 hrs followed by cell addition and measured 4 hrs post-infection by MTT assay; format: functional, organism-based; settings: dose microM 1.25-20, time 28.0 hrs; how it was run: as §3
[22] = system: Pseudomonas aeruginosa PAO1; assay: Induction of iron chelation in Pseudomonas aeruginosa PAO1 assessed as increase in intracellular pyochelin level at 1.25 to 20 uM in presence of 50 uM FeCl3 by fluorescence microplate reader assay; format: cell-based; settings: dose microM 1.25-20
How it was run: (§5)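 PAO1 overnight LB culture was diluted in ABTGC medium to OD600 0.02 ([…]), with compound at 0–20 μM, in medium containing 10 or 50 μM FeCl3. Plates were kept at 37 °C in a plate reader recording OD600, pyoverdine fluorescence (ex 400/em 447 nm) and pyochelin fluorescence (ex 350/em 430 nm). Triplicate.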

[23] = system: Pseudomonas aeruginosa PAO1; assay: Induction of iron chelation in Pseudomonas aeruginosa PAO1 assessed as increase in intracellular pyoverdin level in presence of 10 uM FeCl3 by fluorescence microplate reader assay; format: cell-based; settings: dose microM 1.25-20; how it was run: as §5

Elastase (Pseudomonas aeruginosa (strain ATCC 15692 / PAO1 / 1C / PRS 101 / LMG12228)), sequence (P14756 198-498 limits assumed): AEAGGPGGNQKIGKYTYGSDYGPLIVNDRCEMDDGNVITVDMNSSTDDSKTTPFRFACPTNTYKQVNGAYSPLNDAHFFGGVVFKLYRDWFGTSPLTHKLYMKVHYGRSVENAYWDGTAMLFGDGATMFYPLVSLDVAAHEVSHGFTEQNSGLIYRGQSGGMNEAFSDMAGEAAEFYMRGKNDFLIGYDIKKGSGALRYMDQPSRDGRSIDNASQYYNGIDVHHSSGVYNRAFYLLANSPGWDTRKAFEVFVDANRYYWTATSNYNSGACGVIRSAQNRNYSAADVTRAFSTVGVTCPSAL

CCCCCCC(=O)NCc1c(O)c(=O)cc(C)n1C
growth inhibition (GI) [1]: Non-Toxic
inhibition at 20 µM (Pseudomonas aeruginosa [2]): 40%
inhibition [3]: Dose-dependent effect
inhibition [4]: Dose-dependent effect
inhibition (Pseudomonas aeruginosa [5]): Dose-dependent effect
Activity (Pseudomonas aeruginosa [6]): Dose-dependent effect
Activity [7]: 1.55 µM
survival at 20 µM (Pseudomonas aeruginosa [8]): 89.9%
inhibition at 20 µM (Pseudomonas aeruginosa [9]): 68.7%
inhibition at 2.5 µM (Pseudomonas aeruginosa [10]): 21.3%
inhibition [11]: inactive
inhibition at 20 µM (Pseudomonas aeruginosa [12]): 14.4%
Activity [13]: Dose-dependent effect
Activity [14]: 1.56 µM
inhibition (Pseudomonas aeruginosa [15]): Dose-dependent effect
Activity (Pseudomonas aeruginosa [16]): Dose-dependent effect
Activity [17]: 0.88 µM
IC50 (Pseudomonas aeruginosa [18]): 6.57 µM
inhibition at 5 µM (Pseudomonas aeruginosa [19]): 10.6%
inhibition at 10 µM (Pseudomonas aeruginosa [20]): 47.4%
Activity (Pseudomonas aeruginosa [21]): Dose-dependent effect
Activity [22]: inactive
Activity [23]: Dose-dependent effect
